Data reported in ChEMBL document CHEMBL4732114, “Design and structural optimization of novel 2H-benzo[h]chromene derivatives that target AcrB and reverse bacterial multidrug resistance” (Eur J Med Chem, 2021).
Values after ≈ are worked out from the molar mass of the structure shown.

What was measured:
[1] = biological target: T1, Multidrug efflux pump subunit AcrB (Escherichia coli (strain K12)) (UniProt P31224); assay: Inhibition of AcrB in multidrug-resistant Escherichia coli BW25113 assessed as potentiation of tetraphenylphosphonium-induced antibacterial activity by measuring tetraphenylphosphonium MIC at 32 ug/ml by checkerboard titration method (reference value: 1024 ug/ml); settings: dose 32.0 µg/ml
T1 sequence (whole entry): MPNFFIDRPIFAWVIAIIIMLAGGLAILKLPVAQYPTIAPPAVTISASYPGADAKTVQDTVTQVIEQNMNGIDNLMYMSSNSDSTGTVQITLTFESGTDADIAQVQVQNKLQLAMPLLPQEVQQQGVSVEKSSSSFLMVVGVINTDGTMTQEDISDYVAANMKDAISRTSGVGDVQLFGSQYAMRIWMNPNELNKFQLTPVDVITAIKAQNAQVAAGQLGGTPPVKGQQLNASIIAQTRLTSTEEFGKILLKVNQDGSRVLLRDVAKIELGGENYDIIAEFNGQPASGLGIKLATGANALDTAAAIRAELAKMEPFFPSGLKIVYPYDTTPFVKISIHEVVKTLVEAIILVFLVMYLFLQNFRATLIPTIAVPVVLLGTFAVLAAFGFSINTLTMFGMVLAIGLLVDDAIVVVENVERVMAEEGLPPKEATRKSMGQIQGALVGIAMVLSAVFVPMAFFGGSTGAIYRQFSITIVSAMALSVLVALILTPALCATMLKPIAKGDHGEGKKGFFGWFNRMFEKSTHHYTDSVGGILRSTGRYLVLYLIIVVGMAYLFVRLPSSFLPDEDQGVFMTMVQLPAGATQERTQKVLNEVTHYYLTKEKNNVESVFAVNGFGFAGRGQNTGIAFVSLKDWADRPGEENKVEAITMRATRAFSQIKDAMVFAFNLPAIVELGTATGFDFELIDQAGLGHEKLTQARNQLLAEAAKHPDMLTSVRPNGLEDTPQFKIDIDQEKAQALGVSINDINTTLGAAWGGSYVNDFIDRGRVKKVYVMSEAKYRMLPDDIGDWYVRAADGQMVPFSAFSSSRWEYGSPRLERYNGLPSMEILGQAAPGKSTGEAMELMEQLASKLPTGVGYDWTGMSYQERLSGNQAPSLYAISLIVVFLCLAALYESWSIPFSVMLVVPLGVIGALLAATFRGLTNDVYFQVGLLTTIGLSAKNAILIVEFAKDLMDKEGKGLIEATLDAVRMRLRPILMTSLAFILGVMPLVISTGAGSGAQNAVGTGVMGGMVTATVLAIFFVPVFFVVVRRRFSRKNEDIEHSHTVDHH

[2] = biological target: T1, Multidrug efflux pump subunit AcrB (Escherichia coli (strain K12)); assay: Inhibition of AcrB in multidrug-resistant Escherichia coli BW25113 assessed as potentiation of chloramphenicol-induced antibacterial activity by measuring chloramphenicol MIC at 8 ug/ml by checkerboard titration method (reference value: 8 ug/ml); settings: dose 8.0 µg/ml
[3] = biological target: T1, Multidrug efflux pump subunit AcrB (Escherichia coli (strain K12)); settings: Escherichia coli BW25113; dose 32.0 µg/ml
[4] = biological target: T1, Multidrug efflux pump subunit AcrB (Escherichia coli (strain K12)); assay: Inhibition of AcrB in multidrug-resistant Escherichia coli BW25113 assessed as potentiation of chloramphenicol-induced antibacterial activity by measuring chloramphenicol MIC at 128 ug/ml by checkerboard titration method (reference value: 8 ug/ml); settings: dose 128.0 µg/ml
Cell membrane [5] = assay: Induction of outer membrane permeabilization in wild type Escherichia coli BW25113 assessed as increase in nitrocefin hydrolysis at 128 ug/ml in presence of CCCP by spectroscopic analysis; settings: dose 128 µg/ml
Procedure, shortened: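 Intact E. coli were treated with 10 μM CCCP to block nitrocefin efflux, then given compound, nothing, or polymyxin B as permeabilizer control. Nitrocefin was added, and hydrolysis by periplasmic β-lactamase was followed as the rise in absorbance at 490 nm. Duplicate experiments were run on different days.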

[6] = biological target: T1, Multidrug efflux pump subunit AcrB (Escherichia coli (strain K12)); assay: Inhibition of AcrB in multidrug-resistant Escherichia coli BW25113 assessed as potentiation of levofloxacin-induced antibacterial activity by measuring levofloxacin MIC at 64 ug/ml by checkerboard titration method (reference value: 0.06 ug/ml); settings: dose 64.0 µg/ml
[7] = Toxicity in multidrug-resistant Escherichia coli BW25113 assessed as growth inhibition by two-fold broth dilution method
[8] = biological target: T1, Multidrug efflux pump subunit AcrB (Escherichia coli (strain K12)); assay: Inhibition of AcrB in multidrug-resistant Escherichia coli BW25113 assessed as potentiation of erythromycin-induced antibacterial activity by measuring erythromycin MIC at 8 ug/ml by checkerboard titration method (reference value: 64 ug/ml); settings: dose 8.0 µg/ml
[9] = biological target: T1, Multidrug efflux pump subunit AcrB (Escherichia coli (strain K12)); assay: Inhibition of AcrB in multidrug-resistant Escherichia coli BW25113 assessed as potentiation of chloramphenicol-induced antibacterial activity by measuring chloramphenicol MIC at 64 ug/ml by checkerboard titration method (reference value: 8 ug/ml); settings: dose 64.0 µg/ml
[10] = biological target: T1, Multidrug efflux pump subunit AcrB (Escherichia coli (strain K12)); assay: Inhibition of AcrB in multidrug-resistant Escherichia coli BW25113 assessed as potentiation of erythromycin-induced antibacterial activity by measuring erythromycin MIC at 64 ug/ml by checkerboard titration method (reference value: 64 ug/ml); settings: dose 64.0 µg/ml
[11] = biological target: T1, Multidrug efflux pump subunit AcrB (Escherichia coli (strain K12)); settings: Escherichia coli BW25113; dose 16.0 µg/ml
[12] = Toxicity in multidrug-resistant Escherichia coli BW25113 harboring AcrB deletion mutant assessed as growth inhibition by two-fold broth dilution method
[13] = biological target: T1, Multidrug efflux pump subunit AcrB (Escherichia coli (strain K12)); assay: Inhibition of AcrB in multidrug-resistant Escherichia coli BW25113 assessed as potentiation of tetraphenylphosphonium-induced antibacterial activity by measuring tetraphenylphosphonium MIC at 128 ug/ml by checkerboard titration method (reference value: 1024 ug/ml); settings: dose 128.0 µg/ml
[14] = biological target: T1, Multidrug efflux pump subunit AcrB (Escherichia coli (strain K12)); assay: Inhibition of AcrB in multidrug-resistant Escherichia coli BW25113 assessed as potentiation of levofloxacin-induced antibacterial activity by measuring levofloxacin MIC at 16 ug/ml by checkerboard titration method (reference value: 0.06 ug/ml); settings: dose 16.0 µg/ml
Cell membrane [15] = assay: Induction of inner membrane permeabilization in wild type Escherichia coli BW25113 assessed as perturbation of proton motive force at 32 ug/ml measured after 10 mins in presence of CCCP and glucose by Di0C2(3) probe based fluorescence assay; settings: escherichia coli bw25113, 10 min, dose 32 µg/ml
Procedure, shortened: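 Cell suspensions were left untreated or exposed to 8-128 µg/mL compound for 10 min. DiOC₂(3) was then added and fluorescence followed to a plateau. Cells were re-energized with 0.5% glucose, and the rise in fluorescence was read as membrane-potential build-up. CCCP was added last to dissipate the potential.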

Row | Compound | MIC [1] [µg/mL] | MIC [2] [µg/mL] | MIC [3] [µg/mL] | MIC [4] [µg/mL] | Activity (Cell membrane [5]) | MIC [6] [µg/mL] | MIC [7] [µg/mL] | MIC [8] [µg/mL] | MIC [9] [µg/mL] | MIC [10] [µg/mL] | MIC [11] [µg/mL] | MIC [12] [µg/mL] | MIC [13] [µg/mL] | MIC [14] [µg/mL] | Activity (Cell membrane [15])
1 | C=CC(=O)Nc1ccc(COc2cccc3c4c(c(C(=O)N5CCOCC5)cc23)CCC(C)(C)O4)cc1 | 256 | 4 | 16 (≈ 32 µM) | 2 | Not Active | 0.06 | > 512 | 16 | 4 | 16 | 16 (≈ 32 µM) | > 128 | 64 | 0.06 | –
2 | CC1(C)CCc2c(C(=O)N3CCOCC3)cc3c(OCc4ccccc4)cccc3c2O1 | 512 | 8 | 16 (≈ 37.1 µM) | 4 | Not Active | 0.03 | > 512 | 64 | 4 | 16 | 16 (≈ 37.1 µM) | > 128 | 64 | 0.03 | –
3 | CC1CN(C(=O)c2cc3c(OCc4ccc(Br)cc4)cccc3c3c2CCC(C)(C)O3)CC(C)O1 (stereo unspecified) | 1020 | 8 | 16 (≈ 29.7 µM) | 8 | Not Active | 0.06 | > 512 | 64 | 8 | 64 | 16 (≈ 29.7 µM) | > 128 | 512 | 0.06 | –
4 | CC1(C)CC(=O)c2ccc(OCC(=O)Nc3ccc(C#N)c(C(F)(F)F)c3)cc2O1 | 512 | 8 | 16 (≈ 38.2 µM) | – | – | 0.06 | > 512 | 64 | 4 | 64 | 16 (≈ 38.2 µM) | > 128 | – | 0.06 | Not Active
5 | CC1CN(C(=O)c2cc3c(OCc4c(Cl)cccc4Cl)cccc3c3c2CCC(C)(C)O3)CC(C)O1 (stereo unspecified) | 1020 | 8 | 16 (≈ 30.3 µM) | 8 | – | 0.03 | – | 64 | 8 | 64 | 16 (≈ 30.3 µM) | – | 1020 | 0.03 | –
6 | CNC(=O)c1ccc(COc2cccc3c4c(c(Cn5cnnn5)cc23)CCC(C)(C)O4)cc1 | 1020 | 8 | 16 (≈ 35 µM) | 4 | – | 0.06 | > 512 | 64 | 4 | 64 | 16 (≈ 35 µM) | > 128 | 1020 | 0.06 | –
7 | CC1(C)CCc2c(Cn3cnnn3)cc3c(OCc4ccccc4)cccc3c2O1 | 1020 | 8 | 16 (≈ 40 µM) | 4 | – | 0.06 | > 512 | 64 | 4 | 64 | 16 (≈ 40 µM) | > 128 | 1020 | 0.06 | –
